Experimental data collected from several papers.

Structure (SMILES) | test | test system | setting | logD
Cc1c(C(=O)N[C@H]2CCCC[C@H]2N)nc(-c2ccc(Cl)cc2Cl)n1-c1ccc(OS(=O)(=O)CCC(F)(F)F)cc1 (racemic) | shake flask | aqueous buffer | pH 7.4 | 3.35
Cc1noc([C@H](Cc2c[nH]cn2)NC(=O)CN(CCCc2ccccc2)CC(=O)O)n1 | shake flask | PBS | 2 h, pH 7.4 | -0.84
Cc1c(C(=O)N[C@@H]2CCCC[C@H]2O)nc(-c2ccc(Cl)cc2Cl)n1-c1ccc(OS(=O)(=O)CCC(F)(F)F)cc1 (relative stereo) | shake flask | aqueous buffer | pH 7.4 | > 4.4
COCCCCCCOc1ccc(C2=N[C@@](C)(C(=O)O)CS2)c(O)c1 | shake flask | aqueous buffer | pH 7.4 | 0.95
CCCCc1nc2c(N)nc3ccccc3c2n1Cc1ccc(CN)cc1 | shake flask | PBS | pH 7.4 | 0.42
CC(C)CN(C[C@@H](O)[C@H](Cc1ccccc1)NC(=O)O[C@H]1CO[C@H]2OCC[C@H]21)S(=O)(=O)c1ccc(N)cc1 | shake flask | PBS | pH 5 | 2.8
Cc1c(C(=O)NN2CCCCC2)nc(-c2ccc(Cl)cc2Cl)n1-c1ccc(OS(=O)(=O)CCC(C)(C)C)cc1 | shake flask | aqueous buffer | pH 7.4 | > 5.8
COC(=O)CN(CC(=O)N[C@@H](Cc1c[nH]cn1)C(=O)OC)Cc1ccccc1 | shake flask | PBS | 2 h, pH 7.4 | 0.82
COc1ccn2c(Nc3ccccc3F)c(-c3ccncn3)nc2c1 | – | – | pH 7.4 | 2.5
Cc1c(C(=O)NN2CCCCC2)nc(-c2ccc(Cl)cc2Cl)n1-c1ccc(OS(=O)(=O)CCC(C)C)cc1 | shake flask | aqueous buffer | pH 7.4 | 5.3
CN1CCN(c2ccc3nc(-c4ccc5nc(-c6ccc(OCCCCNC(=O)[C@H](N)CS)cc6)[nH]c5c4)[nH]c3c2)CC1 | shake flask | PBS | pH 7.4 | 2
O=C(C1CCN(c2nnnn2-c2ccccc2)CC1)N1CCCc2c(Cl)cccc21 | shake flask | PBS | pH 7.4 | 3.6
Cc1c(C(=O)NN2CCCCC2)nc(-c2ccc(Cl)cc2Cl)n1-c1ccc(OS(=O)(=O)CCC(F)(F)F)cc1 | shake flask | aqueous buffer | pH 7.4 | 4.9
CCC1=C(C)C2=NC1=Cc1c(C)c(CC)c3[n]1[Fe][n]1c(c(C)c(CCC(=O)O)c1=CC1=NC(=C3)C(C)=C1CCC(=O)O)=C2 | shake flask | aqueous buffer | pH 9 | 0.552
Cc1c(C(=O)Nc2ccc(C(F)(F)F)nc2)nc(-c2ccc(Cl)cc2Cl)n1-c1ccc(OS(=O)(=O)CCC(F)(F)F)cc1 | shake flask | aqueous buffer | pH 7.4 | > 4.9
C[C@]1(C(=O)O)CSC(c2ccc(OCC(=O)O)cc2O)=N1 | shake flask | aqueous buffer | pH 7.4 | -1.98
N#Cc1c[nH]c2c(C(=O)N3CCN(CCc4ccc(F)cc4)CC3)cccc12 | shake flask | aqueous buffer | pH 7.4 | 3.5
COC(=O)[C@H](Cc1c[nH]cn1)NC(=O)CN(CCCc1ccccc1)CC(=O)O | shake flask | PBS | 2 h, pH 7.4 | -0.78
O=C(NCCN1CCCC1)c1cc(-c2ccc(CN3CCOCC3)cc2)nc2ccc(F)cc12 | shake flask | aqueous buffer | pH 7.4 | 2.5
